What was measured:
[1] = Drug metabolism in B6C3F1 mouse liver microsomes assessed as N-glucuronide-triclocarban formation incubated for 5 mins prior to UDPGA addition measured after 5 to 30 mins by LC-UV analysis; assay type: ADME
Method in brief: (§1)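 Microsomes or UGT Supersomes (5 µg protein) were held 15 min on ice with alamethicin in 100 mM potassium phosphate pH 7.4. TCC was added at 10 µM (2% DMSO) with 10 mM MgCl2 and 10 mM saccharolactone, pre-warmed 5 min at 37 °C, then started with UDPGA. Samples at 5, 10, 15 and 30 min were quenched in ACN. Product was read by LC-UV at 265 nm; rate came from regression over time, three incubations.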

[2] = Drug excretion in monkey urine; assay type: ADME, tissue-based, Macaca mulatta; details: rhesus monkey, read-out: Drug excretion
[3] = biological target: T1, UDP-glucuronosyltransferase 1A1 (Homo sapiens, UniProt P22309); assay: Drug metabolism assessed as human UGT1A1-mediated N-glucuronide-triclocarban formation expressed in baculovirus infected insect sf9 cells incubated for 5 mins prior to UDPGA addition measured after 5 to 30 mins by LC-UV analysis; assay type: ADME; method in brief: as §1
T1 sequence (P22309 whole entry): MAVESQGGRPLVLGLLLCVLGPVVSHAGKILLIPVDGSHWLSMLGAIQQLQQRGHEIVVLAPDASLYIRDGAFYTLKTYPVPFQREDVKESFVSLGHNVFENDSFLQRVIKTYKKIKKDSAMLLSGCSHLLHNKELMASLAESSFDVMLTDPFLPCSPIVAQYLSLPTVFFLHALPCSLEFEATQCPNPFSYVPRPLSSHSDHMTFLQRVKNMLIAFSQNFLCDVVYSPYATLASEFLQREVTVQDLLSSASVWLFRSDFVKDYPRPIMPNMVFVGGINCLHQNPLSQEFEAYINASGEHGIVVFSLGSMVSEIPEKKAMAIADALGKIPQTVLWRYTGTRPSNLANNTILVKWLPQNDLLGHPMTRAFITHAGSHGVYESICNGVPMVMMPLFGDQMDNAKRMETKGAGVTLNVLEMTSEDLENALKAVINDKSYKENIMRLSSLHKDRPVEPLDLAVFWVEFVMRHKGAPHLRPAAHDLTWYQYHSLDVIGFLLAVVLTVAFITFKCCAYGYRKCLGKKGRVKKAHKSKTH

Liver microsome = assay: Drug metabolism in Sprague-Dawley rat liver microsomes assessed as N'-glucuronide-triclocarban formation incubated for 5 mins prior to UDPGA addition measured after 5 to 30 mins by LC-UV analysis; assay type: ADME; method in brief: as §1
[4] = Drug excretion in Sprague-Dawley rat urine assessed as 2'-O-glucuronide-triclocarban formation at 1 mg/kg, po by LC-MS analysis; assay type: ADME, organism-based; set-up: dose 1 mg/kg, route oral; details: in vivo
[5] = biological target: T2, UDP-glucuronosyltransferase 1A3 (Homo sapiens, UniProt P35503); assay: Drug metabolism assessed as human UGT1A3-mediated N'-glucuronide-triclocarban formation expressed in baculovirus infected insect sf9 cells incubated for 5 mins prior to UDPGA addition measured after 5 to 30 mins by LC-UV analysis; assay type: ADME; method in brief: as §1
T2 sequence (P35503 whole entry): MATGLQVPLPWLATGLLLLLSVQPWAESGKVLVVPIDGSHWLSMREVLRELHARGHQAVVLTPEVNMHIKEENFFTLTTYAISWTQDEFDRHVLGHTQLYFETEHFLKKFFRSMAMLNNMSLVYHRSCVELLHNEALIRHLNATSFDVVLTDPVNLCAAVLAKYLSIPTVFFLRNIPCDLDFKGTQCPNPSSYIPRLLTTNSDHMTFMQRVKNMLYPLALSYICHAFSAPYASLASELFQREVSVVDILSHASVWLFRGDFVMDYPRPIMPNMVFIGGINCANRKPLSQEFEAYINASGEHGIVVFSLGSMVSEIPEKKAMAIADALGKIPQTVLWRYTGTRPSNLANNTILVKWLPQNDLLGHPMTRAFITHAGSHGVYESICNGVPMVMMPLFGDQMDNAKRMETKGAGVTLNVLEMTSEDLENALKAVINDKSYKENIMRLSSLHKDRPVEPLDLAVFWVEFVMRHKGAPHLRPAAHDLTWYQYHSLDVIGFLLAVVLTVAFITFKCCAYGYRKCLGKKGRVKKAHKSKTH

[6] = biological target: T3, UDP-glucuronosyltransferase 1A4 (Homo sapiens, UniProt P22310); assay: Drug metabolism assessed as human UGT1A4-mediated N'-glucuronide-triclocarban formation expressed in baculovirus infected insect sf9 cells incubated for 5 mins prior to UDPGA addition measured after 5 to 30 mins by LC-UV analysis; assay type: ADME; method in brief: as §1
T3 sequence (P22310 whole entry): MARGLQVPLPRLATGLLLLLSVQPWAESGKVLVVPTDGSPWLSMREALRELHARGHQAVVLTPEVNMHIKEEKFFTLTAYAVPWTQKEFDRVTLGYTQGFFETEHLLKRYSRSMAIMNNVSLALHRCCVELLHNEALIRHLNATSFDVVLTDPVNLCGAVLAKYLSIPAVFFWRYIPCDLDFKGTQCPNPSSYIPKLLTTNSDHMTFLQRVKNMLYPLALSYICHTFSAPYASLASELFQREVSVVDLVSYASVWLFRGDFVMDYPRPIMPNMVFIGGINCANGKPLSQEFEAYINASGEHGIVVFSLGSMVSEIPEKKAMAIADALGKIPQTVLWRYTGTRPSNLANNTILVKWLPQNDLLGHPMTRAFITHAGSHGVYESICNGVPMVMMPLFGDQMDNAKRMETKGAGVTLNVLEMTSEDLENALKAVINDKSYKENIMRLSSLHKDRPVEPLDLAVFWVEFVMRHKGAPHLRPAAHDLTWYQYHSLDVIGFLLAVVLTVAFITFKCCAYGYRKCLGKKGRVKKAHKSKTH

[7] = biological target: T4, UDP-glucuronosyltransferase 2B17 (Homo sapiens, UniProt O75795); assay: Drug metabolism assessed as human UGT2B17-mediated N'-glucuronide-triclocarban formation expressed in baculovirus infected insect sf9 cells incubated for 5 mins prior to UDPGA addition measured after 5 to 30 mins by LC-UV analysis; assay type: ADME; method in brief: as §1
T4 sequence (O75795 whole entry): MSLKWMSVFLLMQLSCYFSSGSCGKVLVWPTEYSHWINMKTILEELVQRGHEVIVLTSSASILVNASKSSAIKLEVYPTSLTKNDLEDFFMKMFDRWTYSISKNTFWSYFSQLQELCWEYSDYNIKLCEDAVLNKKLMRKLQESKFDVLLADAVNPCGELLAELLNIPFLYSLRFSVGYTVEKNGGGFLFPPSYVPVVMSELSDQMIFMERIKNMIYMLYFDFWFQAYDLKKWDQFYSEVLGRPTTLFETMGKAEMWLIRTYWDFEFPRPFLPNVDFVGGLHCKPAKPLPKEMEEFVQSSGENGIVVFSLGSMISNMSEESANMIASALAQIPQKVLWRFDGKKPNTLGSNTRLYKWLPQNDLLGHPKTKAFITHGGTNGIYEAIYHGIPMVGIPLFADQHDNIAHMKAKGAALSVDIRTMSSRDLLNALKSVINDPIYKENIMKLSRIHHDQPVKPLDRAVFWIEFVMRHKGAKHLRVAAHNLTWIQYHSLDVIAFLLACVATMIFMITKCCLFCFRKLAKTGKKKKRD

With O=C(Nc1ccc(Cl)cc1)Nc1ccc(Cl)c(Cl)c1 [TRICLOCARBAN] the Drug metabolism [1] was “metabolite_not_detected”, the dose excreted [2] was 25% and the Drug metabolism [3] was “metabolite_not_detected”. The Drug metabolism (Liver microsome) was “metabolite_not_detected”, the Drug excretion [4] was “metabolite_detected” and the Drug metabolism [5] was “metabolite_not_detected”. For the same molecule, the Drug metabolism [6] was “metabolite_not_detected” and the Drug metabolism [7] was “metabolite_not_detected”.
